bCat KO growth = beta-catenin-lacking colon tumor cell growth suppression | HCT116 beta-catenin knockout viability, CellTiter-Glo, 60 h; active compounds read low | viability, % at 10 µM | actives 1.5% (n = 140,000);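 active = viability at or under a set limit, the compound median less 4 SD, cut at about 6% in these data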;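 note: 0% = Hyamine 1622 control at 20 µM and 100% = untreated cell control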
HUVEC inhibit = blocks proliferation of human endothelial cells. HUVEC proliferation, CellTiter-Glo luminescence, 72 h; active compounds read low. viability, % at 10 µM (by protocol). actives 1.1% (n = 86,000);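 active = viability at or below 30%; inactive = viability above 30%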;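 note: 100% = median luminescence of DMSO-only cell control wells on each plate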
H69AR inhibit = blocks growth of human H69AR lung tumor cells. actives 6% (n = 85,000). AID 598. viability, % at 10 µM. H69AR lung tumor viability, ATP luminescence, 72 h; active compounds read low;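 active = viability at or below 40%; inactive = viability above 40%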;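 note: multidrug resistant small cell line overexpressing MRP-1 efflux transporter; 100% = mean luminescence of untreated control wells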
Fibroblast inh = blocks proliferation of human lung fibroblasts; LL 47 human lung fibroblast viability, ATP luminescence; active compounds read low; viability, % at 10 µM; actives 1.1% (n = 85,000);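 active = viability at or below 50% in the single dose screen; inactive = viability above 50%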;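 note: compound exposure lasted 72 h before the ATP readout; 100% = median luminescence of untreated cell-only wells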
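Material: Human LL 47 lung fibroblast cells | Input: 1,150 cells/well | Buffer or medium: IMEM plus 15% FBS | Compound dosing: 0.1% DMSO in all compound wells | Times: Overnight cell rest, 72 h compound treatment at 37 °C | Signal: CellTiter-Glo luminescence measuring cellular ATP | Measure: % viability versus median cells-only luminescence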
HCT116 PTEN-null = PTEN-deleted cell growth suppression | viability, % at 10 µM | HCT116 PTEN-null viability, CellTiter-Glo, 60 h; active compounds read low | actives 1.2% (n = 140,000);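 active = viability at or below a set limit, 4 SD under the median of all tested compounds, cut at about 3.7% in these data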;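 note: PTEN knockout HCT116 line with beta catenin targeted HCT116 as companion control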
Active calls of the source: *. This excerpt belongs to a sample that is enriched for hits.

CC(C)C(C)(C#N)NC(=O)CSc1nnc(-c2ccccc2)o1 (stereo not drawn) was read as bCat KO growth 99, HUVEC inhibit 101, H69AR inhibit 91, Fibroblast inh 103 and HCT116 PTEN-null 106.
For Cc1ccccc1NC(=O)CSc1ccsc1[N+](=O)[O-] the results were bCat KO growth 83 and HCT116 PTEN-null 97.
Screening COc1cc(OC)cc(C(=O)Nc2ccc(-c3nc4ccccc4o3)cc2)c1 returned bCat KO growth 77, HUVEC inhibit 35, H69AR inhibit 30*, Fibroblast inh 108 and HCT116 PTEN-null 69.
`CC(C)c1ccccc1NC(=O)COC(=O)c1ccc(Cl)c(S(=O)(=O)N2CCCCCC2)c1` gave bCat KO growth 95 and HCT116 PTEN-null 93.
For Cc1ccc(O)c(-c2cc(C(=O)Nc3ccc(S(=O)(=O)N4CC(C)OC(C)C4)cc3)[nH]n2)c1 (stereo not drawn) the results were bCat KO growth 33, HUVEC inhibit 77, H69AR inhibit 17*, Fibroblast inh 89 and HCT116 PTEN-null 26.
O=C1NC(c2ccc3c(c2)OCO3)Nc2ccccc21 (stereo not drawn) was read as bCat KO growth 27, HUVEC inhibit 63, H69AR inhibit 27*, Fibroblast inh 89 and HCT116 PTEN-null 28.
`CCCC1CCC(C(=O)Nn2c(C)nc3ccccc3c2=O)CC1` (stereo not drawn) gave bCat KO growth 93, HUVEC inhibit 92, H69AR inhibit 94, Fibroblast inh 95 and HCT116 PTEN-null 89.
Screening Oc1ccc(/C=N/n2c(-c3ccco3)csc2=Nc2cccnc2)c(O)c1 returned bCat KO growth 31 and HCT116 PTEN-null 31.
`O=C(Cn1c(SCC(=O)N2CCCc3ccccc32)nc2ccccc21)N1CCCC1` gave bCat KO growth 91, HUVEC inhibit 81, H69AR inhibit 80, Fibroblast inh 88 and HCT116 PTEN-null 93.
CCCCCCCCCC(=O)N/N=C(\C)c1cccnc1 was read as bCat KO growth 91, HUVEC inhibit 106, H69AR inhibit 90, Fibroblast inh 91 and HCT116 PTEN-null 94.
For CCC1CCCCN1S(=O)(=O)c1ccc(C(=O)Nc2nnc(-c3cccs3)o2)cc1 (stereo not drawn) the results were bCat KO growth 13, HUVEC inhibit 64, H69AR inhibit 20*, Fibroblast inh 71 and HCT116 PTEN-null 11.
Screening CCOc1ccc2[nH]c(=O)c(CN(Cc3cccs3)Cc3nnnn3C(C)(C)C)cc2c1 returned bCat KO growth 33, HUVEC inhibit 69, H69AR inhibit 7.3*, Fibroblast inh 67 and HCT116 PTEN-null 23.
`COc1cccc(-c2nc(NC(C)(C)C)c3ccccc3n2)c1O` gave bCat KO growth 78, HUVEC inhibit 67, H69AR inhibit 33*, Fibroblast inh 80 and HCT116 PTEN-null 75.
Screening Cc1ccc2cc(CN(CCN3CCCC3)C(=O)Nc3ccccc3)c(=O)[nH]c2c1C returned bCat KO growth 69, HUVEC inhibit 78, H69AR inhibit 74, Fibroblast inh 98 and HCT116 PTEN-null 61.
`CC(C)Cn1c(C(C)C)nc([N+](=O)[O-])c1Sc1ccc(Cl)cn1` gave bCat KO growth 77, HUVEC inhibit 78, H69AR inhibit 19*, Fibroblast inh 55 and HCT116 PTEN-null 63.
For CCn1c(N2CCN(C(=S)NCCc3ccccc3)CC2)nc2ccccc21 the results were bCat KO growth 86 and HCT116 PTEN-null 85.
`Brc1ccccc1-c1nnc2sc(-c3ccc4c(c3)OCCO4)nn12` gave bCat KO growth 34, HUVEC inhibit 72, H69AR inhibit 17*, Fibroblast inh 87 and HCT116 PTEN-null 34.
For Cc1cccn2c(=O)c3cc(C(=O)N4CCc5ccccc54)n(C)c3nc12 the results were HUVEC inhibit 60, H69AR inhibit 25* and Fibroblast inh 91.
`CC(C)(C)NC(=O)COC(=O)c1cc(S(=O)(=O)N2CCCCC2)ccc1N1CCOCC1` gave bCat KO growth 87 and HCT116 PTEN-null 84.
Screening Cc1nn(Cc2ccc(Cl)cc2)c(C)c1NC(=O)C(c1ccccc1)c1ccccc1 returned bCat KO growth 79 and HCT116 PTEN-null 68.
CCc1ccc(NC(=O)Cn2c(=O)n(CCCC(=O)NCc3ccco3)c(=O)c3ccccc32)cc1 was read as bCat KO growth 99, HUVEC inhibit 41, H69AR inhibit 30*, Fibroblast inh 82 and HCT116 PTEN-null 92.
Cc1ccc(NC2=C(Cl)C(=O)c3ccccc3C2=O)cc1 was read as bCat KO growth 0.9* and HCT116 PTEN-null 0.8*.
`C/C(=N/NC(=O)CNC(=O)COc1ccccc1)c1ccco1` gave bCat KO growth 95 and HCT116 PTEN-null 98.

Screening results (PubChem)
